Data as given in ChEMBL document CHEMBL4390648, “Chemical synthesis, crystal structure, versatile evaluation of their biological activities and molecular simulations of novel pyrithiobac derivatives” (Eur J Med Chem, 2019).
Values after ≈ are worked out from the molar mass of the structure shown. Active and inactive are the calls of the source. No cut-off for these calls is given here.

Tests used:
Phytophthora capsici = test: Antifungal activity against Phytophthora capsici assessed as reduction in growth at 50 mg/l by mycelium growth rate method relative to control; assay type: functional
Summary of the method: (§1)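 Mycelium growth rate method against S. sclerotiorum, P. capsici, P. piricola, R. cerealis, W. anthracnose and R. bakanae. Each compound tested at 50 mg/L, with chlorothalonil and PTB as controls. Relative inhibitory ratio (%) calculated from mycelial growth.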

Candida albicans [1] = test: Antifungal activity against Candida albicans isolate 17 grown in YNB medium incubated for 24 hrs by microdilution method; assay type: functional; details: isolate 17, 24 h
Summary of the method: (§2)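 C. albicans standard strain SC5314 and clinical isolates g5 and 17# tested by broth microdilution in YNB or RPMI 1640 medium. Plates incubated at 35 °C for up to 72 h, with visual readings taken at 24 h. MIC taken as the lowest concentration preventing visible growth.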

[2] = tested on: Botryosphaeria berengeriana; test: Antifungal activity against Physalospora pyricola assessed as reduction in growth at 50 mg/l by mycelium growth rate method relative to control; assay type: functional; summary of the method: as §1
Arabidopsis thaliana [3] = test: Inhibition of Arabidopsis thaliana AHAS catalytic subunit using pyruvate as substrate at 10 uM measured after 30 mins by colorimetric method relative to control
Summary of the method: (§3)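 Colorimetric assay in 50 mM potassium phosphate pH 7.0 with 50 mM pyruvate, 1 mM thiamine diphosphate, 10 mM MgCl2 and 10 μM FAD. Incubated 30 min at 37 °C for plant AHAS and 30 °C for fungal AHAS. Acetolactate formed was then quantified.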

[4] = tested on: Severe acute respiratory syndrome-related coronavirus; test: Inhibition of SARS coronavirus M protease using AVLQSGFRKK as substrate at 20 uM by FRET assay relative to control
Summary of the method: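 Purified SARS-CoV Mpro assayed by FRET. Protein, compound and substrate were preheated at 37 °C and oscillated. Fluorescence (ex 320/em 405 nm) was read every 5 s for 200 reads.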

Candida albicans [5] = test: Antifungal activity against Candida albicans isolate g5 grown in YNB medium incubated for 24 hrs by microdilution method; assay type: functional; details: isolate g5, 24 h; summary of the method: as §2
[6] = tested on: Brassica rapa subsp. oleifera; test: Herbicidal activity against Brassica campestris L assessed as inhibition of rape root growth at 10 mg/l root growth incubated for 48 hrs relative to control; assay type: functional
Summary of the method: (§4)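 Rape seeds soaked in distilled water for 4 h, then placed on filter paper wetted with inhibitor solution, 15 seeds per 6-cm dish. Germinated in the dark at 28 °C for 48 h. Mean length of 10 roots per plate measured.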

Candida albicans [7] = test: Antifungal activity against Candida albicans SC5314 grown in RPMI 1640 medium incubated for 24 hrs by microdilution method; assay type: functional; details: SC5314, 24 h; summary of the method: as §2
[8] = tested on: Brassica rapa subsp. oleifera; test: Herbicidal activity against Brassica campestris L assessed as inhibition of rape root growth at 100 mg/l root growth incubated for 48 hrs relative to control; assay type: functional; summary of the method: as §4
Colletotrichum = test: Antifungal activity against Colletotrichum (W. anthracnose) assessed as reduction in growth at 50 mg/l by mycelium growth rate method relative to control; assay type: functional; summary of the method: as §1
Ceratobasidium cereale = test: Antifungal activity against Rhizoctonia cerealis assessed as reduction in growth at 50 mg/l by mycelium growth rate method relative to control; assay type: functional; summary of the method: as §1
Mythimna separata = test: Insecticidal activity against Mythimna separata assessed as larval mortality at 600 mg/l by leaf-dip method; assay type: functional
Candida albicans [9] = test: Antifungal activity against Candida albicans isolate g5 grown in RPMI 1640 medium incubated for 24 hrs by microdilution method; assay type: functional; details: isolate g5, 24 h; summary of the method: as §2
Tobacco mosaic virus [10] = test: Antiviral activity against Tobacco mosaic virus inoculated in Nicotiana tabacum leaves assessed as passivation by measuring local lesion numbers at 100 mg/l pre-incubated with virus for 30 mins followed by inoculation and measured up to 4 days; assay type: functional
Summary of the method: (§5)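 Passivation assay: TMV mixed with an equal volume of compound solution for 30 min, then rubbed onto the left half of N. tabacum L. leaves. The right half received virus mixed with solvent as control. Local lesions counted 3–4 days after inoculation. Compounds tested at 500 or 100 mg/L.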

Candida albicans [11] = test: Antifungal activity against Candida albicans isolate 17 grown in RPMI 1640 medium incubated for 24 hrs by microdilution method; assay type: functional; details: isolate 17, 24 h; summary of the method: as §2
Sclerotinia sclerotiorum = test: Antifungal activity against Sclerotinia sclerotiorum assessed as reduction in growth at 50 mg/l by mycelium growth rate method relative to control; assay type: functional; summary of the method: as §1
Arabidopsis thaliana [12] = test: Inhibition of Arabidopsis thaliana AHAS catalytic subunit using pyruvate as substrate at 100 uM measured after 30 mins by colorimetric method relative to control; summary of the method: as §3
Candida albicans [13] = test: Inhibition of Candida albicans AHAS catalytic subunit at 100 uM using pyruvate as substrate measured after 30 mins by colorimetric method relative to control; summary of the method: as §3
Tobacco mosaic virus [14] = test: Antiviral activity against Tobacco mosaic virus inoculated in Nicotiana tabacum leaves assessed as passivation by measuring local lesion numbers at 500 mg/l pre-incubated with virus for 30 mins followed by inoculation and measured up to 4 days; assay type: functional; summary of the method: as §5
Fusarium fujikuroi = test: Antifungal activity against Gibberella fujikuroi assessed as reduction in growth at 50 mg/l by mycelium growth rate method relative to control; assay type: functional; summary of the method: as §1
Candida albicans [15] = test: Inhibition of Candida albicans AHAS catalytic subunit at 10 uM using pyruvate as substrate measured after 30 mins by colorimetric method relative to control; summary of the method: as §3
Candida albicans [16] = test: Antifungal activity against Candida albicans SC5314 grown in YNB medium incubated for 24 hrs by microdilution method; assay type: functional; details: SC5314, 24 h; summary of the method: as §2

| SMILES | inhibition at 50 µg/mL (Phytophthora capsici) | MIC (Candida albicans [1]) | inhibition at 50 µg/mL [2] | inhibition (Arabidopsis thaliana [3]) | inhibition [4] | MIC (Candida albicans [5]) | inhibition (INH) [6] | MIC (Candida albicans [7]) | inhibition (INH) [8] | inhibition at 50 µg/mL (Colletotrichum) | inhibition at 50 µg/mL (Ceratobasidium cereale) | MIC (Candida albicans [9]) | inhibition (Tobacco mosaic virus [10]) | MIC (Candida albicans [11]) | inhibition at 50 µg/mL (Sclerotinia sclerotiorum) | inhibition (Arabidopsis thaliana [12]) | inhibition (Candida albicans [13]) | inhibition at 500 µg/mL (Tobacco mosaic virus [14]) | inhibition (Candida albicans [15]) | MIC (Candida albicans [16]) | other results |
| --- | --- | --- | --- | --- | --- | --- | --- | --- | --- | --- | --- | --- | --- | --- | --- | --- | --- | --- | --- | --- | --- |
| COc1nc(OC)nc(Sc2cccc(Cl)c2C#N)n1 | 33.3% | > 100 µg/mL | 51.6% | 19.8% | 76.6% | > 100 µg/mL | 0% | > 100 µg/mL | 17.4% | 40.5% | 27.4% | > 100 µg/mL | inactive | > 100 µg/mL | 50% | 79.3% | 59.5% | 0% | 38.9% | > 100 µg/mL | mortality at 600 µg/mL (Mythimna separata): 5%; inhibition at 50 µg/mL (Fusarium fujikuroi): 21.2% |
| COc1nc(OC)nc(Sc2cccc(Br)c2C#N)n1 | 25% | 6.25 µg/mL (≈ 17.7 µM) | 73.4% | 40.3% | 96.3% | 12.5 µg/mL (≈ 35.4 µM) | 0% | > 100 µg/mL | 14.3% | 47.6% | 31% | > 100 µg/mL | inactive | > 100 µg/mL | 13.9% | 74.7% | 71.1% | 0% | 34.8% | 12.5 µg/mL (≈ 35.4 µM) | mortality at 600 µg/mL (Mythimna separata): 75%; inhibition at 50 µg/mL (Fusarium fujikuroi): 21.2% |
| COc1nc(OC)nc(Sc2ccc(C#N)cc2F)n1 | 16.7% | 6.25 µg/mL (≈ 21.4 µM) | 54.7% | 42.9% | 49.7% | 12.5 µg/mL (≈ 42.8 µM) | 41.8% | 100 µg/mL (≈ 342 µM) | 54.2% | 23.8% | 58.3% | 100 µg/mL (≈ 342 µM) | inactive | 100 µg/mL (≈ 342 µM) | 13.9% | 63.3% | 85.4% | 0% | 55.7% | 6.25 µg/mL (≈ 21.4 µM) | mortality at 600 µg/mL (Mythimna separata): 0%; inhibition at 50 µg/mL (Fusarium fujikuroi): 27.3% |
| NC(=O)c1ncn([C@@H]2O[C@H](CO)[C@@H](O)[C@H]2O)n1 [RIBAVIRIN] |  |  |  |  |  |  |  |  |  |  |  |  |  |  |  |  |  | 37.6% |  |  | inhibition at 100 µg/mL (Tobacco mosaic virus [10]): 11.9% |
| COc1nc(OC)nc(Oc2cccc(Br)c2)n1 | 8.3% | > 100 µg/mL | 40.6% | 6.6% | 0% | > 100 µg/mL | 32.5% | > 100 µg/mL | 87.4% | 16.7% | 52.4% | > 100 µg/mL | inactive | > 100 µg/mL | 61.1% | 60% | 18.3% | 19.5% | 10.6% | > 100 µg/mL | inhibition at 50 µg/mL (Fusarium fujikuroi): 0% |
| CNCC(=O)N[C@@H](CO)C(=O)N[C@H]1[C@H](O)[C@@H](O)[C@H](n2ccc(N)nc2=O)O[C@@H]1C(N)=O [NINGNANMYCIN] |  |  |  |  |  |  |  |  |  |  |  |  |  |  |  |  |  | 56.4% |  |  | inhibition at 100 µg/mL (Tobacco mosaic virus [10]): 27.8% |
| COc1nc(OC)nc(Sc2cc(Cl)ccc2C#N)n1 | 41.7% | > 100 µg/mL | 37.5% | 43.6% |  | > 100 µg/mL | 34.4% | > 100 µg/mL | 40% | 19% | 40.5% | > 100 µg/mL | inactive | > 100 µg/mL | 13.9% | 100% | 26.3% | 0% | 0% | > 100 µg/mL | mortality at 600 µg/mL (Mythimna separata): 25%; inhibition at 50 µg/mL (Fusarium fujikuroi): 30.3% |
| COc1cc(OC)nc(Sc2ccc(C(=O)O)c(C(F)(F)F)c2)n1 | 8.3% | > 100 µg/mL | 35.9% | 37.7% | 21.7% | > 100 µg/mL | 0% | > 100 µg/mL | 45.2% | 14.3% | 73.8% | > 100 µg/mL | inactive | > 100 µg/mL | 75% | 77.4% | 20.6% | 0% | 2.1% | > 100 µg/mL | inhibition at 50 µg/mL (Fusarium fujikuroi): 30.3% |
| COc1cc(OC)nc(Sc2ccc(C(F)(F)F)cc2C#N)n1 |  | > 100 µg/mL |  | 28.2% | 0% | > 100 µg/mL | 0% | > 100 µg/mL | 25.8% |  |  | > 100 µg/mL |  | > 100 µg/mL |  | 72.3% | 25% |  | 3.6% | > 100 µg/mL |  |
